Calls of active or inactive are those of the source. The calls are words filed in the database; no cut-off is given here.
Columns and labels:
Mus musculus [1] = assay: Antinociceptive activity in Kunming mouse assessed as increase in latency to withdrawal by measuring AUC at 10 mg/kg, sc measured up to 45 mins post dose by tail-flick test; type: functional, organism-based; design: dose 10 mg/kg, time < 0.75 hr
Outline: (§1)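 Mouse tail-flick test. A single fixed dose was given, either 20 nmol/kg i.c.v. or 10 mg/kg s.c. Antinociception was followed as a time course, and the area under the effect-time curve (A.U.C) was calculated.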

Mus musculus [2] = assay: Antinociceptive activity in Kunming mouse assessed as increase in latency to withdrawal by measuring AUC at 20 nmol/kg, i.c.v measured up to 45 mins post dose by tail-flick test; type: functional, organism-based; design: dose 20 nmol/kg, time < 0.75 hr; outline: as §1
[3] = biological target: Delta-type opioid receptor (Rattus norvegicus, UniProt P33533); assay: Displacement of [3H]-DPDPE from delta opioid receptor in Wistar rat brain membranes preincubated for 3 hrs measured after 1 hr by scintillation counting method; type: cell membranes, Membrane
Sequence of Delta-type opioid receptor (P33533 whole entry): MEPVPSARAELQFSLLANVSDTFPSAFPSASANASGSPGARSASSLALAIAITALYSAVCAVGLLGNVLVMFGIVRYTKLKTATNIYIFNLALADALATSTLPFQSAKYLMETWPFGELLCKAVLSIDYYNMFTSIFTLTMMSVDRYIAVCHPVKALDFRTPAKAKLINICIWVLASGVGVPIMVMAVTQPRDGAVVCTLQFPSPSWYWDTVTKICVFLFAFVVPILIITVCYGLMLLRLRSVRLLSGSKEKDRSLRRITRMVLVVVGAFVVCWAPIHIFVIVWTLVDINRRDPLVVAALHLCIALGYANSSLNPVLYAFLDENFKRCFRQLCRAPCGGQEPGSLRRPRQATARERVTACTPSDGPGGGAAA
Outline: (§2)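 Opioid receptor binding done on rat brain membranes. Affinity values are given as mean ± SEM of 8-12 measurements.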

Mu-type opioid receptor = Mu-type opioid receptor (Rattus norvegicus, UniProt P33535); assay: Displacement of [3H]-DAMGO from mu opioid receptor in Wistar rat brain membranes preincubated for 1 hr measured after 1hr by scintillation counting method; type: cell membranes, Membrane; outline: as §2
Sequence of Mu-type opioid receptor (P33535 whole entry): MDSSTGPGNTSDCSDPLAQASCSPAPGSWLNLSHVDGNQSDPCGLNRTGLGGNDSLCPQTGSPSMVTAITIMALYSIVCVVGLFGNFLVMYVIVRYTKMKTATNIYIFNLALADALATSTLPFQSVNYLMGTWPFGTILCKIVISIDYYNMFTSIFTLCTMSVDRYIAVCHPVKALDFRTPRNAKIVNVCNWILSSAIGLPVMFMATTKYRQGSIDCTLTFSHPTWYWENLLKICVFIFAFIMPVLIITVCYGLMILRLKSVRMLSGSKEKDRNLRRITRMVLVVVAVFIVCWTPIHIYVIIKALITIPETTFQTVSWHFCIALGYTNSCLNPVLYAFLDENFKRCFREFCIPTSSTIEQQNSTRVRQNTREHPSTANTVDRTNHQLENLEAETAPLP

Rattus norvegicus = species on record: Rattus norvegicus; assay: Selectivity ratio of Ki from delta opioid receptor in Wistar rat brain membranes to Ki from mu opioid receptor in Wistar rat brain membranes; type: cell membranes
[4] = Half life in Kunming mouse plasma at 500 uM by RP-HPLC analysis; type: ADME, cell-free
Outline: (§3)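 Peptide stability was measured by incubation in 15% mouse brain homogenate or in mouse plasma, and the half-life was determined for each matrix.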

[5] = Half life in Kunming mouse 15% brain homogenate at 500 uM by RP-HPLC analysis; type: ADME, tissue-based; outline: as §3
Mus musculus [6] = assay: Antinociceptive activity in Kunming mouse assessed as increase in latency to withdrawal at 10 mg/kg, sc measured up to 5 to 45 mins post dose in presence of opioid antagonist naloxone by tail-flick test; type: functional, organism-based

| SMILES | AUC (Mus musculus [1]) | AUC (Mus musculus [2]) | Ki [3] [µM] | Ki (Mu-type opioid receptor) [µM] | Ratio Ki (Rattus norvegicus) | half-life at 500 µM [4] [h] | half-life at 500 µM [5] [h] | Activity (Mus musculus [6]) |
| --- | --- | --- | --- | --- | --- | --- | --- | --- |
| NC(=O)[C@H](Cc1ccccc1)NC(=O)[C@H](Cc1c[nH]c2ccccc12)NC(=O)[C@@H]1CCCN1C(=O)[C@@H](N)Cc1ccc(O)cc1 | 693 | 271 | – | – | – | – | – | – |
| C[C@@H](NC(=O)[C@@H](N)Cc1ccc(O)cc1)C(=O)NCC(=O)N[C@@H](Cc1c[nH]c2ccccc12)C(=O)N[C@@H](Cc1ccccc1)C(N)=O | 304 | 336 | 4.05 | 0.0133 | 305 | 2.51 | 3.66 | – |
| C[C@@H](NC(=O)[C@@H](N)Cc1ccc(O)cc1)C(=O)NCC(=O)N[C@@H](Cc1c[nH]c2ccccc12)C(=O)N[C@@H](Cc1ccc(Cl)cc1)C(N)=O | 570 | 246 | 4.06 | 0.0077 | 528 | 2.84 | 4.2 | – |
| C[C@@H](NC(=O)[C@H](Cc1ccc(O)cc1)NC(=N)N)C(=O)NCC(=O)N[C@@H](Cc1c[nH]c2ccccc12)C(=O)N[C@@H](Cc1ccccc1)C(N)=O | 631 | 1160 | 3.87 | 0.00181 | 2140 | 4.08 | 7.4 | – |
| C[C@@H](NC(=O)[C@H](Cc1ccc(O)cc1)NC(=N)N)C(=O)NCC(=O)N[C@@H](Cc1c[nH]c2ccccc12)C(=O)N[C@@H](Cc1ccc(Cl)cc1)C(N)=O | 1400 | 650 | 2.03 | 0.0032 | 635 | 4.73 | 7.25 | inactive |

From ChEMBL document CHEMBL4184138 (Bioorg Med Chem Lett, 2017)
